Results: ChEMBL document CHEMBL1140079, “Discovery of orally bioavailable cathepsin S inhibitors for the reversal of neuropathic pain” (J Med Chem, 2008)
pIC50, pKi: −log10 of the molar value. Active and inactive are the calls of the source.

What was measured:
[1] = Inhibition of rat cathepsin S cysteine 137 mutant by fluorescence assay
In short: (§1)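 Recombinant rat cathepsins K, L, S (137Gly and 137Cys forms) and mouse cathepsin S in a fluorescence assay. Substrates: Z-Phe-Arg-MCA for K and L, Z-Leu-Leu-Arg-MCA for S. IC50 reported as means ± SD of three experiments.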

Rattus norvegicus [2] = species: Rattus norvegicus; experiment: Selectivity for rat cathepsin S glycine 137 mutant over rat cathepsin B
In short: (§2)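 Recombinant rat cathepsins in a fluorescence assay with MCA substrates: Z-Leu-Leu-Arg-MCA for cathepsin S (137Gly form), Z-Phe-Arg-MCA for K and L, and Z-Arg-Arg-MCA for B. IC50 values were taken as means ± SD of three experiments, and selectivity was compared from the IC50 values against the S enzyme and each other cathepsin.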

Rattus norvegicus [3] = species: Rattus norvegicus; experiment: Reversal of neuropathic mechanical hyperalgesia in Wistar rat sciatic nerve ligation model with cathepsin S glycine 137 mutation; assay type: functional, organism-based
In short: (§3)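 Partial sciatic nerve ligation in Wistar rats genotyped as 137Gly cathepsin S, with established mechanical hyperalgesia. Oral dosing in 0.5% methylcellulose/water; repeat regimen twice daily for 5 days, paw withdrawal thresholds 3 h post-dose. 6 animals/group; % reversal of hyperalgesia, mean ± SEM; ANOVA with Tukey's HSD versus vehicle.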

[4] = Bioavailability in Sprague-Dawley rat at 1 mg/kg, iv and 3 mg/kg, po by LC/MS analysis; assay type: ADME, organism-based; settings: in vivo
In short: (§4)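 Male Sprague-Dawley rats dosed orally at 3 mg/kg as a suspension and intravenously at 1 mg/kg as a bolus. Plasma levels quantified by LC/MS. Oral AUC and Cmax dose-normalized to 1 mg/kg. Means ± SD of three individual experiments.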

Homo sapiens [5] = species: Homo sapiens; experiment: Selectivity for human recombinant cathepsin S over human cathepsin X
[6] = Inhibition of human cathepsin X
[7] = Inhibition of rat cathepsin S glycine 137 mutant by fluorescence assay; in short: as §1
Cytochrome P450 1A2 = molecular target: T1, Cytochrome P450 1A2 (Homo sapiens, UniProt P05177); experiment: Inhibition of CYP1A2 at 10 uM; assay type: ADME
T1 sequence (P05177 whole entry): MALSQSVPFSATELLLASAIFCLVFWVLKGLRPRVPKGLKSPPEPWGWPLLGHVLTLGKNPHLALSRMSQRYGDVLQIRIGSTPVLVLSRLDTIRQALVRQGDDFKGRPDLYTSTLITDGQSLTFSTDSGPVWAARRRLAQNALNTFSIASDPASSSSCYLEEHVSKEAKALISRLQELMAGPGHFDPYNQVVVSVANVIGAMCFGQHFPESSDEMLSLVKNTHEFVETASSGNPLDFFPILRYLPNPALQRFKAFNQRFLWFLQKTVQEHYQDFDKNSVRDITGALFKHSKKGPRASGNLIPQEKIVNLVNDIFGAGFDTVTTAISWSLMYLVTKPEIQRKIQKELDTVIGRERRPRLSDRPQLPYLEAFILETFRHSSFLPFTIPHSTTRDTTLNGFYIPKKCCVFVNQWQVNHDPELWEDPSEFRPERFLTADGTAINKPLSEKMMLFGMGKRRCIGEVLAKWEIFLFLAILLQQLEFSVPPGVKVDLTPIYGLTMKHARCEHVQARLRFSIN
In short: (§5)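 Tested against a panel of cytochrome P450 enzymes at a maximum concentration of 10 µM.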

Cathepsin K [8] = molecular target: T2, Cathepsin K (Homo sapiens, UniProt P43235); experiment: Inhibition of human recombinant cathepsin K by fluorescence assay
T2 sequence (P43235 whole entry): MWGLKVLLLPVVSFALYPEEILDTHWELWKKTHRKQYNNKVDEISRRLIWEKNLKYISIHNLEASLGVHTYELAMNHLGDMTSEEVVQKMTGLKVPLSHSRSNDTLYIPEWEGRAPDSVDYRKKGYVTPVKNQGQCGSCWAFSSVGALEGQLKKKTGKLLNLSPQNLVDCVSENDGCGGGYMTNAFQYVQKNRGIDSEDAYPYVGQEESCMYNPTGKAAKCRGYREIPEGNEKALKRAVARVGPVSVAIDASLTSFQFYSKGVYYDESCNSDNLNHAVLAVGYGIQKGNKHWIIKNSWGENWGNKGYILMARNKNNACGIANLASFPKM
In short: (§6)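 Recombinant human enzymes in a fluorescence assay; substrate Z-Phe-Arg-MCA for cathepsins K and L, Z-Leu-Leu-Arg-MCA for cathepsin S. Means of two experiments, each run in duplicate; individual points within a 2-fold range of each other.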

[9] = Terminal elimination half life in Sprague-Dawley rat at 1 mg/kg, iv by LC/MS analysis; assay type: ADME, organism-based; parameters: dose 1 mg/kg, route intravenous; settings: in vivo; in short: as §4
[10] = Cmax in Sprague-Dawley rat at 3 mg/kg, po by LC/MS analysis; assay type: ADME, organism-based; parameters: dose 3 mg/kg, route oral; settings: in vivo; in short: as §4
Cytochrome P450 2C19 = Cytochrome P450 2C19 (Homo sapiens, UniProt P33261); experiment: Inhibition of CYP2C19 at 10 uM; assay type: ADME; in short: as §5
Cytochrome P450 2C19, sequence (P33261 whole entry): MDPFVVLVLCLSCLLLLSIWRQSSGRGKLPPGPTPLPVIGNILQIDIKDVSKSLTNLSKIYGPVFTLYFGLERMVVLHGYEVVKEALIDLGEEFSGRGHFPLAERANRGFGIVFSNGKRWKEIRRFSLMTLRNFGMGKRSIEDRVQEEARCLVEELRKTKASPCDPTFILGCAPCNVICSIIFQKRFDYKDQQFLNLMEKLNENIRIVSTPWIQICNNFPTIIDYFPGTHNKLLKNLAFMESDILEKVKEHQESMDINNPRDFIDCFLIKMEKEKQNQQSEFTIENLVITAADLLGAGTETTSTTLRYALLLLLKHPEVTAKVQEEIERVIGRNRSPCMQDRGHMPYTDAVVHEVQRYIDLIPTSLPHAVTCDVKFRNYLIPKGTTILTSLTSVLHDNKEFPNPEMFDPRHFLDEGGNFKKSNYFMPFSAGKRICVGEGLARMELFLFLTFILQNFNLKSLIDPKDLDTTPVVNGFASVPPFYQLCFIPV

[11] = Plasma clearance in Sprague-Dawley rat at 1 mg/kg, iv and 3 mg/kg, po by LC/MS analysis; assay type: ADME, organism-based; in short: as §4
Rattus norvegicus [12] = experiment: Reversal of neuropathic mechanical hyperalgesia in Wistar rat sciatic nerve ligation model assessed as paw withdrawal threshold at 30 mg/kg, po administered twice daily for 5 days after 3 hrs; assay type: functional; in short: as §3
Cathepsin S [13] = molecular target: Cathepsin S (Homo sapiens, UniProt P25774); experiment: Inhibition of human recombinant cathepsin S by fluorescence assay; in short: as §6
Cathepsin S (Homo sapiens, UniProt P25774), sequence (P25774 whole entry): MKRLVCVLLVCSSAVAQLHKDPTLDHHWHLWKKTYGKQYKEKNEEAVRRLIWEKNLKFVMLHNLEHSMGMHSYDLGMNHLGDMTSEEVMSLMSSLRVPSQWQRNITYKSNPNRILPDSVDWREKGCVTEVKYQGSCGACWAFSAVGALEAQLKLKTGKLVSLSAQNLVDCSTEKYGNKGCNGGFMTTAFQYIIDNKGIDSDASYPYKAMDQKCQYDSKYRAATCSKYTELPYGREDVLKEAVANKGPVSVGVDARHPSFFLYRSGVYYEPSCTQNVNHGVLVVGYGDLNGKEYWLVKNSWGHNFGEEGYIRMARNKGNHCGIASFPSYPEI

Cytochrome P450 2C9 = Cytochrome P450 2C9 (Homo sapiens, UniProt P11712); experiment: Inhibition of CYP2C9 at 10 uM; assay type: ADME; in short: as §5
Cytochrome P450 2C9, sequence (P11712 whole entry): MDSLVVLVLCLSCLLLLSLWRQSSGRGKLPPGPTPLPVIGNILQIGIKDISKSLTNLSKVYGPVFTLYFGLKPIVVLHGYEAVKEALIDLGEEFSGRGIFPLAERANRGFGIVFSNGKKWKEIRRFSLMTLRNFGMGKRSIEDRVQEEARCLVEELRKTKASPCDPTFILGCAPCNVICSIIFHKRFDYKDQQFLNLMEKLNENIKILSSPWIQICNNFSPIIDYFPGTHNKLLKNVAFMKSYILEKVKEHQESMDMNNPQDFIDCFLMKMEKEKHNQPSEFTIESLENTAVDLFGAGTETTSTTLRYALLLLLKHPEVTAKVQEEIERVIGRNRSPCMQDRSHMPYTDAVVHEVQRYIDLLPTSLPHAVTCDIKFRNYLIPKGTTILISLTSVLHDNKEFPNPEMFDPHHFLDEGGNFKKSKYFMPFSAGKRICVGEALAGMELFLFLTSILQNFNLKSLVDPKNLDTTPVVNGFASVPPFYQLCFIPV

Cathepsin S [14] = molecular target: Cathepsin S (Mus musculus, UniProt O70370); experiment: Inhibition of mouse cathepsin S by fluorescence assay; in short: as §1
[15] = Genotoxicity in liver S9 fraction by Ames test; assay type: toxicity, subcellular
In short: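 Standard Ames test run with liver S9 enzyme.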

Procathepsin L [16] = molecular target: Procathepsin L (Homo sapiens, UniProt P07711); experiment: Inhibition of human recombinant cathepsin L by fluorescence assay; in short: as §6
Procathepsin L (Homo sapiens, UniProt P07711), sequence (P07711 whole entry): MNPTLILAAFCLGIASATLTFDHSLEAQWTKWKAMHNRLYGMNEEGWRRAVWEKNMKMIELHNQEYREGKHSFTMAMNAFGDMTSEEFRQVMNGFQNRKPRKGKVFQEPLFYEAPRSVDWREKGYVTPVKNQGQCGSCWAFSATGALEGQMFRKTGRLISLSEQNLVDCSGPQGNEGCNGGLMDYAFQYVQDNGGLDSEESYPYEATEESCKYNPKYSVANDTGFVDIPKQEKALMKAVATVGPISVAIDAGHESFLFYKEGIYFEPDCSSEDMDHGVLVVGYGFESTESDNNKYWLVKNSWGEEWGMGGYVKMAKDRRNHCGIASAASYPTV

Procathepsin L [17] = molecular target: T3, Procathepsin L (Rattus norvegicus, UniProt P07154); experiment: Inhibition of rat cathepsin L by fluorescence assay; in short: as §1
T3 sequence (P07154 whole entry): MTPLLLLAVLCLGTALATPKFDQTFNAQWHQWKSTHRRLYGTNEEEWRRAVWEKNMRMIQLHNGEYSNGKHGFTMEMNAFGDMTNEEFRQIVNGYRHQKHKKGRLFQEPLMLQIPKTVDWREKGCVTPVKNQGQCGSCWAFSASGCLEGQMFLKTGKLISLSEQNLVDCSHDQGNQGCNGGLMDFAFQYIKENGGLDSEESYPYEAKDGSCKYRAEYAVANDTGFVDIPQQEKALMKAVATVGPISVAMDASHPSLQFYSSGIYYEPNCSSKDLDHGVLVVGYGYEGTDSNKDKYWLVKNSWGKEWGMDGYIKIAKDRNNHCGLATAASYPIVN

Rattus norvegicus [18] = species: Rattus norvegicus; experiment: Reversal of neuropathic mechanical hyperalgesia in Wistar rat sciatic nerve ligation model with cathepsin S cysteine 137 mutation; assay type: functional, organism-based
Dipeptidyl peptidase 1 = Dipeptidyl peptidase 1 (Homo sapiens, UniProt P53634); experiment: Inhibition of human cathepsin C
Dipeptidyl peptidase 1, sequence (P53634 25-134 limits assumed): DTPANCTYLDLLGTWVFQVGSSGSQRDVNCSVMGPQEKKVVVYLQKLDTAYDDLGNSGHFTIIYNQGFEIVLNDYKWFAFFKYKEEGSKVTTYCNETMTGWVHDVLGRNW
Dipeptidyl peptidase 1, sequence (P53634 231-394 limits assumed): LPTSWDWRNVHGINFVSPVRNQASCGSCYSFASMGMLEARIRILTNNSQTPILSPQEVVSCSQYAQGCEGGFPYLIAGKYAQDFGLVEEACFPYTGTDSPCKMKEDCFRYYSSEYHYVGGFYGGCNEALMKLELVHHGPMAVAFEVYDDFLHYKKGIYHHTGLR
Dipeptidyl peptidase 1, sequence (P53634 395-463 limits assumed): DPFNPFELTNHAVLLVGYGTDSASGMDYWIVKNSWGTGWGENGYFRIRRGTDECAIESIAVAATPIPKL

Pro-cathepsin H = molecular target: T4, Pro-cathepsin H (Homo sapiens, UniProt P09668); experiment: Inhibition of human cathepsin H
T4 sequence (P09668 whole entry): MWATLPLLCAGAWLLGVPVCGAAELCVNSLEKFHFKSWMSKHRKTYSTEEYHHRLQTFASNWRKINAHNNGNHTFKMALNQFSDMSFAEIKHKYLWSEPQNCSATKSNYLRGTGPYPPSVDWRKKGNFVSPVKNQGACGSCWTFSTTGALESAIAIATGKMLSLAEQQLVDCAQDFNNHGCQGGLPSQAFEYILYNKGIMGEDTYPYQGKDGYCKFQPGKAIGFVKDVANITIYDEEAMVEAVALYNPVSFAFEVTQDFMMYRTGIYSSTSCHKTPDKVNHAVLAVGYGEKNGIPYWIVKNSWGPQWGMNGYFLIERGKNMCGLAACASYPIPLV

Cathepsin K [19] = molecular target: T5, Cathepsin K (Rattus norvegicus, UniProt O35186); experiment: Inhibition of rat cathepsin K by fluorescence assay; in short: as §1
T5 sequence (O35186 whole entry): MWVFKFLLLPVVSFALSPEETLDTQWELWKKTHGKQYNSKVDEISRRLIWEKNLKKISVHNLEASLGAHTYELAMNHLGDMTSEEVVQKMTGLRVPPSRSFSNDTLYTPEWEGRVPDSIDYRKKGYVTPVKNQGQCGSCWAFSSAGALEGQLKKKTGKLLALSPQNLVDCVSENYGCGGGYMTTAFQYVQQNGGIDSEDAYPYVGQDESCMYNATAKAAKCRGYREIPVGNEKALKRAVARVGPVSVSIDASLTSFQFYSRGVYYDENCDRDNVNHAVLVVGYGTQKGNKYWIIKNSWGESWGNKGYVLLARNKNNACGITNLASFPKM

Homo sapiens [20] = species: Homo sapiens; experiment: Selectivity for human recombinant cathepsin S over human cathepsin H
[21] = molecular target: Cathepsin S (Mus musculus) (UniProt O70370); experiment: Inhibition of cathepsin S-mediated proteolytic cleavage of MHC2 associated invariant chain in mouse splenocytes assessed as induction of accumulation of lip10 at 1 µM
Cathepsin B = Cathepsin B (Homo sapiens, UniProt P07858); experiment: Inhibition of human cathepsin B
Rattus norvegicus [22] = species: Rattus norvegicus; experiment: Selectivity for rat cathepsin S glycine 137 mutant over rat cathepsin L; in short: as §2
Homo sapiens [23] = species: Homo sapiens; experiment: Selectivity for human recombinant cathepsin S over human cathepsin B
Cytochrome P450 3A4 = Cytochrome P450 3A4 (Homo sapiens, UniProt P08684); experiment: Inhibition of CYP3A4 at 10 uM; assay type: ADME; in short: as §5
Cytochrome P450 3A4, sequence (P08684 whole entry): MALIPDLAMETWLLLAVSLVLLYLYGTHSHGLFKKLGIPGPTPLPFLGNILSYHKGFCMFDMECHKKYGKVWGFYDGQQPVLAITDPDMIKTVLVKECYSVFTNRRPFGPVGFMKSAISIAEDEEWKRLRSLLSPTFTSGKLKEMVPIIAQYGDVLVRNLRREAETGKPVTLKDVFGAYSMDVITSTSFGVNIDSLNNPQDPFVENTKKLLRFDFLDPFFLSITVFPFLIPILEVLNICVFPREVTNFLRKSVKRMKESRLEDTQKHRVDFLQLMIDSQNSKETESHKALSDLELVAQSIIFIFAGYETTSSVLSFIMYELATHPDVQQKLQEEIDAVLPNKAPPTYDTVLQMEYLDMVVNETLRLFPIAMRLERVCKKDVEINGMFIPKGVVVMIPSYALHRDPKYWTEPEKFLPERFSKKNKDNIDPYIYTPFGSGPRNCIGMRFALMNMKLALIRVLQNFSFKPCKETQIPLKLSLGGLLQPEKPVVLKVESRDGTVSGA

Cytochrome P450 2D6 = Cytochrome P450 2D6 (Homo sapiens, UniProt P10635); experiment: Inhibition of CYP2D6 at 10 uM; assay type: ADME; in short: as §5
Cytochrome P450 2D6, sequence (P10635 whole entry): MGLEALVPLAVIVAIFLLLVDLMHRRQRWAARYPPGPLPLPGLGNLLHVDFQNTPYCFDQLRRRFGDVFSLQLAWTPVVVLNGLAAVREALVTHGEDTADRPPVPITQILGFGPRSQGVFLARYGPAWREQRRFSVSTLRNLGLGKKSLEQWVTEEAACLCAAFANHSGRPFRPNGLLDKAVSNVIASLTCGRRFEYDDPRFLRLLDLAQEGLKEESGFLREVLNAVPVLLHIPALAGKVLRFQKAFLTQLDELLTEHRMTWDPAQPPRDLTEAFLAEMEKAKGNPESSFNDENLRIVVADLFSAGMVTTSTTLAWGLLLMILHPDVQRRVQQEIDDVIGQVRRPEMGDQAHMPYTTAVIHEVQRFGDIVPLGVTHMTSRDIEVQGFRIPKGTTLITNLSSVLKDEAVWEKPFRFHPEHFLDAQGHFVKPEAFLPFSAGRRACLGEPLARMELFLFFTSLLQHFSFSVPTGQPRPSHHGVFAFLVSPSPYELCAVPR

Homo sapiens [24] = species: Homo sapiens; experiment: Selectivity for human recombinant cathepsin S over human cathepsin C
Rattus norvegicus [25] = species: Rattus norvegicus; experiment: Selectivity for rat cathepsin S glycine 137 mutant over rat cathepsin K; in short: as §2
[26] = molecular target: Cathepsin S (Mus musculus) (UniProt O70370); experiment: Inhibition of cathepsin S-mediated proteolytic cleavage of MHC2 associated invariant chain in mouse splenocytes assessed as induction of accumulation of lip10; assay type: cell-based
[27] = Volume of distribution in Sprague-Dawley rat at 1 mg/kg, iv and 3 mg/kg, po by LC/MS analysis; assay type: ADME, organism-based; settings: in vivo; in short: as §4
Rattus norvegicus [28] = experiment: Reversal of neuropathic mechanical hyperalgesia in Wistar rat sciatic nerve ligation model with cathepsin S glycine 137 mutation at 100 mg/kg, po; assay type: functional; in short: as §3

| pIC50 [1] | Activity (Rattus norvegicus [2]) | bioavailability [4] | pIC50 [7] | Activity (Cytochrome P450 1A2) | pIC50 (Cathepsin K [8]) | half-life [9] | Cmax [10] | Activity (Cytochrome P450 2C19) | clearance [11] | pIC50 (Cathepsin S [13]) | Activity (Cytochrome P450 2C9) | pIC50 (Cathepsin S [14]) | pIC50 (Procathepsin L [16]) | pIC50 (Procathepsin L [17]) | pIC50 (Cathepsin K [19]) | Activity (Rattus norvegicus [22]) | Activity (Cytochrome P450 3A4) | Structure (SMILES) | Activity (Rattus norvegicus [12]) | Activity [15] | other results |
| --- | --- | --- | --- | --- | --- | --- | --- | --- | --- | --- | --- | --- | --- | --- | --- | --- | --- | --- | --- | --- | --- |
| < 5.00 | > 100 | 21% | 7.55 | Not Active | 5.27 | 0.7 h | 37 nM | Not Active | 51.7 mL/min/kg | 8.00 | Not Active | 7.70 | 5.21 | < 5.00 | < 5.00 | > 100 | Not Active | CC(=O)N1CCN(c2ccc(OCc3cc4cnc(C#N)nc4n3CCC3CCC(F)(F)CC3)cc2)CC1 | 40% | Non-toxic | Activity (Rattus norvegicus [3]): Dose-dependent effect; Activity (Homo sapiens [5]): > 100; pKi [6]: 6.19; pKi (Cathepsin S [13]): 8.40; Activity (Rattus norvegicus [18]): inactive; pKi (Dipeptidyl peptidase 1): < 5.00; pKi (Pro-cathepsin H): < 5.00; Activity (Homo sapiens [20]): > 100; Activity [21]: Active; pIC50 (Cathepsin B): < 4.52; Activity (Homo sapiens [23]): > 100; Activity (Cytochrome P450 2D6): Not Active; Activity (Homo sapiens [24]): > 100; Activity (Rattus norvegicus [25]): > 100; Activity [26]: Dose-dependent effect; Vd [27]: 3.7 L/kg |
|  |  |  |  |  | < 5.70 |  |  |  |  | 7.30 |  |  | < 5.70 |  |  |  |  | CC(=O)N1CCN(c2ccc(OCc3cc4cnc(C#N)nc4n3CCC3CCCCCC3)cc2)CC1 |  |  |  |
| < 5.00 | > 100 | 24% | 7.92 | Not Active | 5.23 | 1.7 h | 30 nM | Not Active | 45 mL/min/kg | 7.74 | Not Active | 7.85 | 5.17 | < 5.00 | < 5.00 | > 100 | Not Active | CC(=O)N1CCN(c2ccc(OCc3cc4cnc(C#N)nc4n3CCC3CCCCC3)c(F)c2)CC1 | 63% | Non-toxic | Activity (Rattus norvegicus [28]): 54%; Activity (Cytochrome P450 2D6): Not Active; Activity (Rattus norvegicus [25]): > 100; Activity [26]: Dose-dependent effect; Vd [27]: 5.7 L/kg |
|  |  |  |  |  | < 6.00 |  |  |  |  | 8.05 |  |  | < 6.00 |  |  |  |  | CC(=O)N1CCN(c2ccc(OCc3cc4cnc(C#N)nc4n3CCC3CCCCC3)cc2F)CC1 |  |  |  |
